Laboratory results from ChEMBL document CHEMBL2157880, “Synthesis, antimycobacterial and antibacterial activity of ciprofloxacin derivatives containing a N-substituted benzyl moiety” (2012).
In brackets after ≈: the same amount, converted by molar mass.

Legend:
Format in all cases: functional
[1] = system: Klebsiella pneumoniae; experiment: Antibacterial activity against extended spectrum beta-lactamases producing Klebsiella pneumoniae 10-3 after 18 to 24 hrs by NCCLS method
How it was run: (§1)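 Standard NCCLS (M100-S11) MIC testing against Gram-positive and Gram-negative strains. Plates were incubated at 35 °C for 18–24 h. The MIC was read as the lowest concentration giving complete inhibition of visible bacterial growth.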

[2] = system: Streptococcus pneumoniae; experiment: Antibacterial activity against Streptococcus pneumoniae 10-6 after 18 to 24 hrs by NCCLS method; how it was run: as §1
[3] = system: Klebsiella pneumoniae; experiment: Antibacterial activity against Klebsiella pneumoniae 10-3 after 18 to 24 hrs by NCCLS method; how it was run: as §1
[4] = system: Pseudomonas aeruginosa; experiment: Antibacterial activity against Pseudomonas aeruginosa 10-18 after 18 to 24 hrs by NCCLS method; how it was run: as §1
[5] = system: Escherichia coli; experiment: Antibacterial activity against Escherichia coli 10-3 after 18 to 24 hrs by NCCLS method; how it was run: as §1
[6] = system: Klebsiella pneumoniae; experiment: Antibacterial activity against extended spectrum beta-lactamases producing Klebsiella pneumoniae 10-2 after 18 to 24 hrs by NCCLS method; how it was run: as §1
[7] = system: Pseudomonas aeruginosa; experiment: Antibacterial activity against Pseudomonas aeruginosa 10-12 after 18 to 24 hrs by NCCLS method; how it was run: as §1
[8] = system: Klebsiella pneumoniae; experiment: Antibacterial activity against Klebsiella pneumoniae 10-4 after 18 to 24 hrs by NCCLS method; how it was run: as §1
[9] = system: Pseudomonas aeruginosa; experiment: Antibacterial activity against Pseudomonas aeruginosa 10-5 after 18 to 24 hrs by NCCLS method; how it was run: as §1
[10] = system: Enterococcus faecalis; experiment: Antibacterial activity against Enterococcus faecalis 10-6 after 18 to 24 hrs by NCCLS method; how it was run: as §1
[11] = system: Staphylococcus aureus; experiment: Antibacterial activity against methicillin-sensitive Staphylococcus aureus 10-14 after 18 to 24 hrs by NCCLS method; how it was run: as §1
[12] = system: Staphylococcus epidermidis; experiment: Antibacterial activity against methicillin-sensitive Staphylococcus epidermidis 10-11 after 18 to 24 hrs by NCCLS method; how it was run: as §1
[13] = system: Escherichia coli; experiment: Antibacterial activity against Escherichia coli 10-2 after 18 to 24 hrs by NCCLS method; how it was run: as §1
[14] = system: Staphylococcus epidermidis; experiment: Antibacterial activity against methicillin-sensitive Staphylococcus epidermidis 10-15 after 18 to 24 hrs by NCCLS method
How it was run: (§2)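 Incubated at 35 °C for 18–24 h under NCCLS (M100-S11) standards. MIC was read as the lowest concentration giving complete inhibition of visible bacterial growth.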

[15] = system: Klebsiella pneumoniae; experiment: Antibacterial activity against extended spectrum beta-lactamases producing Klebsiella pneumoniae 10-1 after 18 to 24 hrs by NCCLS method; how it was run: as §1
[16] = system: Streptococcus pneumoniae; experiment: Antibacterial activity against Streptococcus pneumoniae 10-1 after 18 to 24 hrs by NCCLS method; how it was run: as §1
[17] = system: Staphylococcus aureus; experiment: Antibacterial activity against methicillin-sensitive Staphylococcus aureus 10-13 after 18 to 24 hrs by NCCLS method; how it was run: as §1
[18] = system: Staphylococcus aureus; experiment: Antibacterial activity against Staphylococcus aureus ATCC 2592 after 18 to 24 hrs by NCCLS method; how it was run: as §1
[19] = system: Escherichia coli; experiment: Antibacterial activity against extended spectrum beta-lactamases producing Escherichia coli 10-3 after 18 to 24 hrs by NCCLS method; how it was run: as §1
[20] = system: Mycobacterium tuberculosis; experiment: Antimycobacterial activity against Mycobacterium tuberculosis H37Rv ATCC 27294 by microplate alamar blue assay
How it was run: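 Microplate Alamar Blue fluorescence assay on strain H37Rv ATCC 27294. MIC was the lowest concentration cutting fluorescence by ≥90% against the mean of replicate bacterium-only controls.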

[21] = system: Enterococcus faecalis; experiment: Antibacterial activity against Enterococcus faecalis 10-5 after 18 to 24 hrs by NCCLS method; how it was run: as §1
[22] = system: Staphylococcus aureus; experiment: Antibacterial activity against methicillin-resistant Staphylococcus aureus 10-13 after 18 to 24 hrs by NCCLS method; how it was run: as §2
[23] = system: Staphylococcus aureus; experiment: Antibacterial activity against methicillin-resistant Staphylococcus aureus 10-15 after 18 to 24 hrs by NCCLS method; how it was run: as §2
[24] = system: Staphylococcus epidermidis; experiment: Antibacterial activity against methicillin-resistant Staphylococcus epidermidis 10-10 after 18 to 24 hrs by NCCLS method; how it was run: as §2
[25] = system: Pseudomonas aeruginosa; experiment: Antibacterial activity against Pseudomonas aeruginosa 10-20 after 18 to 24 hrs by NCCLS method; how it was run: as §1
[26] = system: Staphylococcus aureus; experiment: Antibacterial activity against methicillin-resistant Staphylococcus aureus 10-11 after 18 to 24 hrs by NCCLS method; how it was run: as §2
[27] = system: Enterococcus faecium; experiment: Antibacterial activity against Enterococcus faecium 10-6 after 18 to 24 hrs by NCCLS method; how it was run: as §1
[28] = system: Staphylococcus epidermidis; experiment: Antibacterial activity against methicillin-resistant Staphylococcus epidermidis 10-13 after 18 to 24 hrs by NCCLS method; how it was run: as §2
[29] = system: Escherichia coli; experiment: Antibacterial activity against extended spectrum beta-lactamases producing Escherichia coli 10-2 after 18 to 24 hrs by NCCLS method; how it was run: as §1
[30] = system: Pseudomonas aeruginosa; experiment: Antibacterial activity against Pseudomonas aeruginosa 10-15 after 18 to 24 hrs by NCCLS method; how it was run: as §1
[31] = system: Enterococcus faecalis; experiment: Antibacterial activity against Enterococcus faecalis 10-7 after 18 to 24 hrs by NCCLS method; how it was run: as §1
[32] = system: Enterococcus faecium; experiment: Antibacterial activity against Enterococcus faecium 10-9 after 18 to 24 hrs by NCCLS method; how it was run: as §1
[33] = system: Escherichia coli; experiment: Antibacterial activity against Escherichia coli 10-1 after 18 to 24 hrs by NCCLS method; how it was run: as §1
[34] = system: Escherichia coli; experiment: Antibacterial activity against extended spectrum beta-lactamases producing Escherichia coli 10-4 after 18 to 24 hrs by NCCLS method; how it was run: as §1
[35] = system: Staphylococcus aureus; experiment: Antibacterial activity against methicillin-sensitive Staphylococcus aureus 10-11 after 18 to 24 hrs by NCCLS method; how it was run: as §1
[36] = system: Pseudomonas aeruginosa; experiment: Antibacterial activity against Pseudomonas aeruginosa 10-9 after 18 to 24 hrs by NCCLS method; how it was run: as §1
[37] = system: Klebsiella pneumoniae; experiment: Antibacterial activity against Klebsiella pneumoniae 10-2 after 18 to 24 hrs by NCCLS method; how it was run: as §1
[38] = system: Escherichia coli; experiment: Antibacterial activity against Escherichia coli ATCC 25922 after 18 to 24 hrs by NCCLS method; how it was run: as §1

| Structure (SMILES) | MIC [1] [µg/mL] | MIC [2] [µg/mL] | MIC [3] [µg/mL] | MIC [4] [µg/mL] | MIC [5] [µg/mL] | MIC [6] [µg/mL] | MIC [7] [µg/mL] | MIC [8] [µg/mL] | MIC [9] [µg/mL] | MIC [10] [µg/mL] | MIC [11] [µg/mL] | MIC [12] [µg/mL] | MIC [13] [µg/mL] | MIC [14] [µg/mL] | MIC [15] [µg/mL] | MIC [16] [µg/mL] | MIC [17] [µg/mL] | MIC [18] [µg/mL] | MIC [19] [µg/mL] | MIC [20] [µg/mL] | also measured |
| --- | --- | --- | --- | --- | --- | --- | --- | --- | --- | --- | --- | --- | --- | --- | --- | --- | --- | --- | --- | --- | --- |
| O=C(O)c1cn(C2CC2)c2cc(N3CCN(Cc4ccc5c(c4)OCCO5)CC3)c(F)cc2c1=O | > 128 | 32 (≈ 66.7 µM) | 8 (≈ 16.7 µM) | 16 (≈ 33.4 µM) | 16 (≈ 33.4 µM) | > 128 | 16 (≈ 33.4 µM) | > 128 | 16 (≈ 33.4 µM) | 32 (≈ 66.7 µM) | 0.5 (≈ 1.04 µM) | 0.5 (≈ 1.04 µM) | 128 (≈ 267 µM) | 8 (≈ 16.7 µM) | > 128 | 1 (≈ 2.09 µM) | 0.25 (≈ 0.521 µM) | 0.125 (≈ 0.261 µM) | > 128 | 2 (≈ 4.17 µM) | MIC [21]: 4 µg/mL (≈ 8.34 µM); MIC [22]: 16 µg/mL (≈ 33.4 µM); MIC [23]: 4 µg/mL (≈ 8.34 µM); MIC [24]: 8 µg/mL (≈ 16.7 µM); MIC [25]: 32 µg/mL (≈ 66.7 µM); MIC [26]: 16 µg/mL (≈ 33.4 µM); MIC [27]: 2 µg/mL (≈ 4.17 µM); MIC [28]: 16 µg/mL (≈ 33.4 µM); MIC [29]: > 128 µg/mL; MIC [30]: 32 µg/mL (≈ 66.7 µM); MIC [31]: 32 µg/mL (≈ 66.7 µM); MIC [32]: 32 µg/mL (≈ 66.7 µM); MIC [33]: > 128 µg/mL; MIC [34]: 128 µg/mL (≈ 267 µM); MIC [35]: 0.25 µg/mL (≈ 0.521 µM); MIC [36]: 64 µg/mL (≈ 133 µM); MIC [37]: > 128 µg/mL; MIC [38]: 0.125 µg/mL (≈ 0.261 µM) |
| O=C(O)c1cn(C2CC2)c2cc(N3CCN(Cc4cc5c(cc4[N+](=O)[O-])OCO5)CC3)c(F)cc2c1=O | > 128 | 16 (≈ 31.3 µM) | 2 (≈ 3.92 µM) | 2 (≈ 3.92 µM) | 8 (≈ 15.7 µM) | > 128 | 1 (≈ 1.96 µM) | > 128 | 1 (≈ 1.96 µM) | 64 (≈ 125 µM) | 1 (≈ 1.96 µM) | 1 (≈ 1.96 µM) | 1 (≈ 1.96 µM) | 16 (≈ 31.3 µM) | > 128 | 2 (≈ 3.92 µM) | 1 (≈ 1.96 µM) | 0.5 (≈ 0.979 µM) | > 128 | 2 (≈ 3.92 µM) | MIC [21]: 32 µg/mL (≈ 62.7 µM); MIC [22]: 32 µg/mL (≈ 62.7 µM); MIC [23]: 32 µg/mL (≈ 62.7 µM); MIC [24]: 16 µg/mL (≈ 31.3 µM); MIC [25]: 4 µg/mL (≈ 7.84 µM); MIC [26]: 32 µg/mL (≈ 62.7 µM); MIC [27]: 2 µg/mL (≈ 3.92 µM); MIC [28]: 32 µg/mL (≈ 62.7 µM); MIC [29]: > 128 µg/mL; MIC [30]: 0.5 µg/mL (≈ 0.979 µM); MIC [31]: 32 µg/mL (≈ 62.7 µM); MIC [32]: 16 µg/mL (≈ 31.3 µM); MIC [33]: 32 µg/mL (≈ 62.7 µM); MIC [34]: 8 µg/mL (≈ 15.7 µM); MIC [35]: 0.5 µg/mL (≈ 0.979 µM); MIC [36]: 1 µg/mL (≈ 1.96 µM); MIC [37]: 64 µg/mL (≈ 125 µM); MIC [38]: 0.125 µg/mL (≈ 0.245 µM) |
